From ChEMBL document CHEMBL3817843, “Understanding Oxadiazolothiazinone Biological Properties: Negative Inotropic Activity versus Cytochrome P450-Mediated Metabolism” (J Med Chem, 2016)

What was measured:
[1] = system: Left cardiac atrium; test: Negative inotropic activity in potassium depolarized guinea pig left atrium assessed as reduction in developed tension after 30 mins; assay type: functional; conditions: Cavia porcellus, 0.5 h
Method in brief: (§1)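 Guinea pig left atria electrically driven at 1 Hz. EC50 taken from log concentration−response curves by Litchfield and Wilcoxon probit analysis, n = 6−7. Not calculated when the maximum effect was below 50%.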

[2] = system: Aorta; test: Vasorelaxant activity in potassium depolarized guinea pig aorta assessed as inhibition of calcium-induced contraction at 10^-4 M after 30 mins; assay type: functional, Cavia porcellus; design: scale not given: the % may be the effect or the level left
Method in brief: (§2)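 Guinea pig aortic strips depolarized with K+ (80 mM). Calcium-induced contraction measured; inhibition expressed as percent change from control, n = 3−5.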

[3] = system: Right cardiac atrium; test: Negative chronotropic activity in potassium depolarized guinea pig right atrium assessed as reduction in atrial rate at 50 uM after 30 mins; assay type: functional, Cavia porcellus; design: scale not given: the % may be the effect or the level left
[4] = system: Left cardiac atrium; test: Negative inotropic activity in potassium depolarized guinea pig left atrium assessed as reduction in developed tension at 50 uM after 30 mins; assay type: functional, Cavia porcellus; design: scale not given: the % may be the effect or the level left
[5] = system: Right cardiac atrium; test: Negative chronotropic activity in potassium depolarized guinea pig right atrium assessed as reduction in atrial rate at 10^-4 M after 30 mins; assay type: functional, Cavia porcellus; design: scale not given: the % may be the effect or the level left
[6] = system: Left cardiac atrium; test: Negative inotropic activity in potassium depolarized guinea pig left atrium assessed as reduction in developed tension at 10^-4 M after 30 mins; assay type: functional, Cavia porcellus; design: scale not given: the % may be the effect or the level left
[7] = system: Left cardiac atrium; test: Negative inotropic activity in potassium depolarized guinea pig left atrium assessed as reduction in developed tension at 10^-5 M; assay type: functional, Cavia porcellus; design: scale not given: the % may be the effect or the level left
[8] = system: Right cardiac atrium; test: Negative chronotropic activity in potassium depolarized guinea pig right atrium assessed as reduction in atrial rate after 30 mins; assay type: functional; conditions: Cavia porcellus, 0.5 h
[9] = system: Right cardiac atrium; test: Negative chronotropic activity in potassium depolarized guinea pig right atrium assessed as reduction in atrial rate at 10^-6 M after 30 mins; assay type: functional, Cavia porcellus; design: scale not given: the % may be the effect or the level left
[10] = system: Aorta; test: Vasorelaxant activity in potassium depolarized guinea pig aorta assessed as inhibition of calcium-induced contraction at 10^-4 M; assay type: functional, Cavia porcellus; design: scale not given: the % may be the effect or the level left; method in brief: as §2
[11] = system: Left cardiac atrium; test: Negative inotropic activity in potassium depolarized guinea pig left atrium assessed as reduction in developed tension at 10^-5 M after 30 mins; assay type: functional, Cavia porcellus; design: scale not given: the % may be the effect or the level left
[12] = Relaxant activity in potassium depolarized guinea pig ileum longitudinal smooth muscle assessed as inhibition of calcium-induced contraction after 30 mins; assay type: functional, tissue-based; conditions: Cavia porcellus, 0.5 h
[13] = Relaxant activity in potassium depolarized guinea pig ileum longitudinal smooth muscle assessed as inhibition of calcium-induced contraction at 5 uM after 30 mins; assay type: functional, Cavia porcellus; design: scale not given: the % may be the effect or the level left
[14] = system: Aorta; test: Vasorelaxant activity in potassium depolarized guinea pig aorta assessed as inhibition of calcium-induced contraction at 50 uM after 30 mins; assay type: functional, Cavia porcellus; design: scale not given: the % may be the effect or the level left; method in brief: as §2
[15] = target: T1, Cytochrome P450 1A2 (Homo sapiens, UniProt P05177); test: Inhibition of CYP1A2 in human liver microsomes using phenacetin as substrate after 30 mins by LC-MS analysis
T1 sequence (P05177 whole entry): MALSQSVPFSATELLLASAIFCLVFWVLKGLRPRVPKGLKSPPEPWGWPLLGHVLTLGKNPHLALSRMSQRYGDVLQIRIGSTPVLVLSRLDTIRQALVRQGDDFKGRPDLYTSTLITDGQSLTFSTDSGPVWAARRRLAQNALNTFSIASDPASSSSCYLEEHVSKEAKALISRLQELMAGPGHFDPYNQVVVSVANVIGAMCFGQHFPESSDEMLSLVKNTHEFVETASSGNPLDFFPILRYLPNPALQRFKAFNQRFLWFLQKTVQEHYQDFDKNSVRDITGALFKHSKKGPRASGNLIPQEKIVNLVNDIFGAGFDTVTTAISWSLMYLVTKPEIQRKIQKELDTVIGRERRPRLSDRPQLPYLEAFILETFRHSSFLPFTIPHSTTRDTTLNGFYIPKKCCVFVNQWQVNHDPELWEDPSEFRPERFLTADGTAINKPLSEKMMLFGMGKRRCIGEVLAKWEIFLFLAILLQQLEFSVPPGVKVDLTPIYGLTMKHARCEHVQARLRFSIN

[16] = system: Liver microsome; test: Stability in human liver microsomes at 1 uM after 2 to 60 mins by LC-MS analysis in absence of NADPH
[17] = Relaxant activity in potassium depolarized guinea pig ileum longitudinal smooth muscle assessed as inhibition of calcium-induced contraction at 50 uM after 30 mins; assay type: functional, Cavia porcellus; design: scale not given: the % may be the effect or the level left
[18] = target: Cytochrome P450 2C19 (Homo sapiens, UniProt P33261); test: Inhibition of CYP2C19 in human liver microsomes using (S)-mephenytoin as substrate after 40 mins by LC-MS analysis
Chain of Cytochrome P450 2C19 (P33261 whole entry): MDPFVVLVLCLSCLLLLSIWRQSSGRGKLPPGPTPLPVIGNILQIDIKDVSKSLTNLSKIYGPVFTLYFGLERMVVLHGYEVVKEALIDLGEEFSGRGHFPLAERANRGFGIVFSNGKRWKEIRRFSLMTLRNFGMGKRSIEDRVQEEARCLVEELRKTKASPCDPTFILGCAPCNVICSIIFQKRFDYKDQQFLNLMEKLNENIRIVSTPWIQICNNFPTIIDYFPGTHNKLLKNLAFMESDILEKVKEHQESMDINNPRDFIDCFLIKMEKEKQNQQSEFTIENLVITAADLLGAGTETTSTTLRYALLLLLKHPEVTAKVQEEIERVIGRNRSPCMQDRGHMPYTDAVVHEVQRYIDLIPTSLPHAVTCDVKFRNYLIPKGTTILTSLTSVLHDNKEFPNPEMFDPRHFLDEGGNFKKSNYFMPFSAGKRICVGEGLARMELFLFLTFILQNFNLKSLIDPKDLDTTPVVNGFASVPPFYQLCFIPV

[19] = target: T2, Cytochrome P450 3A4 (Homo sapiens, UniProt P08684); test: Inhibition of CYP3A4 in human liver microsomes using testosterone as substrate after 5 mins by LC-MS analysis
T2 sequence (P08684 whole entry): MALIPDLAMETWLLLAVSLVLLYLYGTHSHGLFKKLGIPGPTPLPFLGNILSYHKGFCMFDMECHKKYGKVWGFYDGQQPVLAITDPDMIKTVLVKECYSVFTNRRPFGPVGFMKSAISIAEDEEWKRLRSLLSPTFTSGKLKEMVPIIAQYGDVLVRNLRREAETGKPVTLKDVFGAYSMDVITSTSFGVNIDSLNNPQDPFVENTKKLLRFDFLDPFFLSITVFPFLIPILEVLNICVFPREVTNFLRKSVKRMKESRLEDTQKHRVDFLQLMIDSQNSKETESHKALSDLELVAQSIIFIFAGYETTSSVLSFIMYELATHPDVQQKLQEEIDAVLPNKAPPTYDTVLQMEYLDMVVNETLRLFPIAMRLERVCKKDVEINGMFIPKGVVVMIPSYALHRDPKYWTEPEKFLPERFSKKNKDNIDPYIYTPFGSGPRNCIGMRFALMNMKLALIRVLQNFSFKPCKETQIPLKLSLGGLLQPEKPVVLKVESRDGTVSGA

[20] = in vitro; conditions: human, liver microsomes
[21] = Half life in human liver microsomes assessed as CYP-mediated compound degradation at 1 uM by LC-MS analysis
[22] = target: Cytochrome P450 2C9 (Homo sapiens, UniProt P11712); test: Inhibition of CYP2C9 in human liver microsomes using tolbutamide as substrate after 20 mins by LC-MS analysis
Chain of Cytochrome P450 2C9 (P11712 whole entry): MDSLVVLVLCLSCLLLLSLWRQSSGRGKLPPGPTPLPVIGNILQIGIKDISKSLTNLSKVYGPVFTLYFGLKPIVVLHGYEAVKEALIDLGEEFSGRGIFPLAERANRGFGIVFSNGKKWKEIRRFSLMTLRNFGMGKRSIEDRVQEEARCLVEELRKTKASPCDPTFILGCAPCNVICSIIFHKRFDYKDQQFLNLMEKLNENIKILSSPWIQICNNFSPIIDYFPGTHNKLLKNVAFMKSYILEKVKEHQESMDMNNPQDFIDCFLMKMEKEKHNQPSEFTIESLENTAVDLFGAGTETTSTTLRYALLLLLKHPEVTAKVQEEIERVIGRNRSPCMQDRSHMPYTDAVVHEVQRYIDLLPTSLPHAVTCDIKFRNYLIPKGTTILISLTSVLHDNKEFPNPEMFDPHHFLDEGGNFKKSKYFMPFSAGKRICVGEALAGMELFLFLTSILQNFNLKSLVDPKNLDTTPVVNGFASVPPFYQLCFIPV

[23] = target: Cytochrome P450 2D6 (Homo sapiens, UniProt P10635); test: Inhibition of CYP2D6 in human liver microsomes using dextromethorphan as substrate after 10 mins by LC-MS analysis
Chain of Cytochrome P450 2D6 (P10635 whole entry): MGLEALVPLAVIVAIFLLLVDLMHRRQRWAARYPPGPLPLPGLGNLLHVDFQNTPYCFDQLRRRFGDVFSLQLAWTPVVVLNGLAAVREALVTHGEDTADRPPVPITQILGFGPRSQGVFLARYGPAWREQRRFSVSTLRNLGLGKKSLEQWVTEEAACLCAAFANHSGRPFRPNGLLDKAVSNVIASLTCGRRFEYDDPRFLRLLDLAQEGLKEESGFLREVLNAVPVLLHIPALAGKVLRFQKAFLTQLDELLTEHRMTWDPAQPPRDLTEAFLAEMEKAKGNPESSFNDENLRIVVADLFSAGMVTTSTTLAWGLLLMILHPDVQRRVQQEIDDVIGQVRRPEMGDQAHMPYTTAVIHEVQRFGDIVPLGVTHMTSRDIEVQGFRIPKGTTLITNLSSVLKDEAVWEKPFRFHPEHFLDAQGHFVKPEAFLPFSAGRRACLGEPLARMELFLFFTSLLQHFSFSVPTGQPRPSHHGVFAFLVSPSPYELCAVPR

[24] = target: T2, Cytochrome P450 3A4; test: Inhibition of CYP3A4 in human liver microsomes using midazolam as substrate after 4 mins by LC-MS analysis
[25] = system: Left cardiac atrium; test: Negative inotropic activity in potassium depolarized guinea pig left atrium assessed as reduction in developed tension; assay type: functional; conditions: Cavia porcellus; method in brief: as §1
[26] = system: Aorta; test: Vasorelaxant activity in potassium depolarized guinea pig aorta assessed as inhibition of calcium-induced contraction at 10^-6 M; assay type: functional, Cavia porcellus; design: scale not given: the % may be the effect or the level left
Method in brief: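 Guinea pig aortic strips depolarized with 80 mM K+, then contracted by calcium addition. The read-out is percent inhibition of the calcium-induced contraction, expressed as percent change from control, with n = 3–5.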

COc1ccccc1C1(OCC2CCCCC2)SC=C(C)n2c1noc2=O (stereo unspecified)
EC50 [1]: 480 nM | Activity [2]: 17% | Activity [3]: 22% | Activity [4]: 89%

COc1ccc(C2(OCC3CCCCC3)SC=C(C)n3c2noc3=O)cc1 (stereo unspecified)
EC50 [1]: 660 nM | Activity [5]: 3% | Activity [6]: 80% | Activity [2]: 21%

COc1ccc([C@@H]2Sc3ccccc3N(CCN(C)C)C(=O)[C@@H]2OC(C)=O)cc1 [DILTIAZEM]
Activity [7]: 78% | EC30 [8]: 70 nM | Activity [9]: 94% | Activity [10]: 88% | Activity [11]: 78% | Activity [2]: 88% | IC50 [12]: 110 nM | Activity [13]: 98%

O=c1onc2n1C=CSC2(O)c1ccccc1 (stereo unspecified)
Activity [14]: 11% | Activity [3]: 14% | Activity [4]: 74%

CC(C)OC1(c2ccccc2)Sc2ccccc2-n2c1noc2=O (stereo unspecified)
EC50 [1]: 410 nM | Activity [5]: 13% | Activity [2]: 7% | Activity [4]: 69%

CCOC1(c2ccccc2)SC=C(C)n2c1noc2=O (stereo unspecified)
IC50 [15]: > 20000 nM | Stability [16]: Stable | Activity [17]: 89% | IC50 [18]: 4800 nM | IC50 [19]: 19100 nM | Activity [9]: 11% | EC50 [1]: 220 nM | microsomal CLint at 1 µM [20]: 86 µL/min/mg | Activity [11]: 86% | half-life at 1 µM [21]: 20 min | Activity [2]: 32% | IC50 [22]: > 20000 nM | IC50 [23]: 16900 nM | IC50 [12]: 11600 nM | IC50 [24]: > 20000 nM

COC(=O)C1=C(C)NC(C)=C(C(=O)OC)C1c1ccccc1[N+](=O)[O-] [NIFEDIPINE]
Activity [7]: 97% | EC50 [25]: 260 nM | Activity [26]: 82%
